In general, IC50 refers to the concentration at which inhibition is half-maximal.

The structures appear in SMILES notation. A value given as a limit tells only on which side of the number the result lay.

Test [1] can be described thus: Inhibitory activity against Leishmania mexicana GAPDH; Inactive at 50 uM.
Test [2] in a line: In vitro inhibition of Trypanosoma cruzi GAPDH. The essentials: (§1)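 Spectrophotometric assay at 23 °C in 0.10 M triethanolamine/HCl, pH 7.5. Enzyme starts the reaction and inhibitors are in 5% DMSO-d₆. Initial rates over 0–2 min are compared with control. IC50 comes from ≥5 concentrations, or is extrapolated from ≥3 concentrations when above 50 µM.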
Test [3] can be described thus: In vitro inhibition of rabbit muscle GAPDH. Further details: species or system Oryctolagus cuniculus; call rule not given here. In a few lines:
as §1

The test system of test [4] is NIH3T3. The test can be described thus: Effective concentration required to inhibit the growth of murine 3T3 fibroblasts. The format is functional. To be noted: Mus musculus, read-out: ED50 (the source's name).
A short description of test [5]: In vitro inhibition of Trypanosoma brucei GAPDH. In a few lines:
as §1

Test [6] relates to Trypanosoma brucei. Put plainly: (§2) Effective concentration required to block the growth of bloodstream Trypanosoma brucei. The format is functional. Conditions: read-out: ED50 (the source's name). In a few lines: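 Bloodstream-form strain 427 trypomastigotes are grown in HMI-9 with 10% FBS at 37 °C, 5% CO₂. Triplicate wells are seeded at 5 × 10³ parasites per well with serially diluted drug. Growth is read with Alamar Blue at 48 h. Assays were run twice.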

Test [7] deals with Trypanosoma cruzi. Put plainly: Effective concentration required to inhibit the growth of mammalian stage of Trypanosoma cruzi grown in murine 3T3 fibroblasts. The format is functional. To be noted: read-out: ED50 (the source's name). In a few lines:
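Tulahuen strain stably carrying E. coli lacZ. Mammalian stages are cocultured with mouse 3T3 fibroblasts in RPMI 1640 with 10% FBS at 37 °C, 5% CO₂. Intracellular growth is followed by a colorimetric β-galactosidase read-out. Assays were run twice.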

Test [8] has as its target Glyceraldehyde-3-phosphate dehydrogenase, glycosomal (Leishmania mexicana, UniProt Q27890). Put plainly: Inhibitory activity against Leishmania mexicana GAPDH. In a few lines:
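Spectrophotometric GAPDH assay at 23 °C in 0.10 M triethanolamine/HCl pH 7.5, read as NADH formation at 340 nm. Final: 5.0 mM MgSO4, 1.0 mM EDTA, 12.8 mM KH2PO4, 1.0 mM DTT, 1.0 mM NaN3, 0.45 mM NAD+, 1.87 mM fresh glyceraldehyde-3-phosphate, 5% DMSO-d6. Started with enzyme. Initial rates 0–2 min as % of control. IC50 from ≥5 concentrations (≤50 µM) or extrapolated from ≥3.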

Test [9] relates to Trypanosoma brucei. The description is as §2. Type of test: functional. To be noted: read-out: ED50 (the source's name). In a few lines: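 Bloodstream-form strain 427 trypomastigotes grown in HMI-9 with 10% fetal bovine serum, penicillin and streptomycin at 37 °C, 5% CO2. Inoculum 5 × 10³ parasites per well, drug given in serial dilutions, triplicate wells. Growth read at 48 h with Alamar Blue, checked against hemacytometer counts. Assay run twice.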
This is another data set of the same source.

Sequence of Glyceraldehyde-3-phosphate dehydrogenase, glycosomal (Q27890 whole entry, looked up): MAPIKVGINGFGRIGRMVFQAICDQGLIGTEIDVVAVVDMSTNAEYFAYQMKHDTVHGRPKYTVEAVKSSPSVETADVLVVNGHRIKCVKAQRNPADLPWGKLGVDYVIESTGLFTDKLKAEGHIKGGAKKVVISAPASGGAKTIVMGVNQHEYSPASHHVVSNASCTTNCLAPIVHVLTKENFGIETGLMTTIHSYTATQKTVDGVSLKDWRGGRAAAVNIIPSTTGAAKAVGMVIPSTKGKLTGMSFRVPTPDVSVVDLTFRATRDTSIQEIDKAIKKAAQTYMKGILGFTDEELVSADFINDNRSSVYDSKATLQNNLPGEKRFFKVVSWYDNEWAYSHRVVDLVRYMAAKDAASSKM

For `COc1cccc(C(=O)N[C@@H]2[C@H](O)[C@@H](CO)O[C@H]2n2cnc3c(NCc4c(OC)ccc5ccccc45)ncnc32)c1`, in [1], the IC50 entry was “Not Active”.

In the case of `COc1ccccc1C(=O)N[C@@H]1[C@H](O)[C@@H](CO)O[C@H]1n1cnc2c(NCc3cccc4ccccc34)ncnc21`, in test [1], the IC50 result is on record as “Not Active”.

As for `O=C(N[C@@H]1[C@H](O)[C@@H](CO)O[C@H]1n1cnc2c(NCc3cccc4ccccc34)ncnc21)c1cc(Cl)cc(Cl)c1`, the IC50 is 75 µM in test [2], greater than 50 µM in test [3], 100 µM in test [5] and 12 µM in test [8]. Further, the EC50 in [4] came to 35 µM; in test [6], 5 µM; in test [7], 7 µM.

As to `O=C(N[C@@H]1[C@H](O)[C@@H](CO)O[C@H]1n1cnc2c(NCc3cc(O)cc4ccccc34)ncnc21)c1cccc(Cl)c1`, the IC50 in test [2] is 12 µM; in [3], greater than 50 µM; in test [5], 25 µM; in test [8], 4 µM. For the same molecule, the EC50 was greater than 50 µM in test [4], 16 µM in test [6] and 30 µM in [7].

Regarding `COc1cc(OC)cc(C(=O)N[C@@H]2[C@H](O)[C@@H](CO)O[C@H]2n2cnc3c(NCc4cccc5ccccc45)ncnc32)c1`, the 50% inhibitory concentration (IC50) in test [2] is 7 µM; in test [3], greater than 50 µM; in test [5], 7 µM; in [8] it was 2 µM. For the same molecule, the figures for the EC50 in test [4], in test [6] and in test [7] were 40 µM, 17 µM and 8 µM, respectively.

Consider `CC(=O)Oc1ccccc1C(=O)N[C@@H]1[C@H](O)[C@@H](CO)O[C@H]1n1cnc2c(NCc3cccc4ccccc34)ncnc21`, for which the half-maximal inhibitory concentration (IC50) entry in test [1] is on record as “Not Active”.

In the case of `COc1cccc(C(=O)N[C@@H]2[C@H](O)[C@@H](CO)O[C@H]2n2cnc3c(NCc4cccc5ccccc45)ncnc32)c1O`, the IC50 entry in test [1] is given as “Not Active”.

Turning to `COc1cccc(C(=O)N[C@@H]2[C@H](O)[C@@H](CO)O[C@H]2n2cnc3c(NCc4cc(O)cc5ccccc45)ncnc32)c1`, the IC50 in [2] was 12 µM; in test [3] it was greater than 50 µM; in test [5] it was 25 µM; in [8], 6 µM. Also, the EC50 is greater than 50 µM in [4], 35 µM in test [6] and greater than 50 µM in test [7].

For the molecule `O=C(CC1CCCCC1)NC[C@H]1OC(n2cnc3c(NCc4cccc5ccccc45)ncnc32)[C@H](O)[C@@H]1O` (stereo partly drawn), the IC50 result in test [1] is reported as “Not Active”.

Regarding `O=C(NC[C@H]1OC(n2cnc3c(NCc4cccc5ccccc45)ncnc32)[C@H](O)[C@@H]1O)C(c1ccccc1)c1ccccc1` (stereo partly drawn), the half-inhibitory concentration (IC50) result in test [1] is “Not Active”.

As to `CC(=O)Oc1cc(OC(C)=O)cc(C(=O)N[C@@H]2[C@H](O)[C@@H](CO)O[C@H]2n2cnc3c(NCc4cccc5ccccc45)ncnc32)c1`, the IC50 was 12 µM in test [2], greater than 50 µM in [3], 14 µM in test [5] and 10 µM in [8]. Besides, the EC50 in test [4], in [6] and in test [7] was greater than 50 µM in each case.

As to `O=C(N[C@@H]1[C@H](O)[C@@H](CO)O[C@H]1n1cnc2c(NCc3cccc4ccccc34)ncnc21)c1ccccc1O`, the IC50 entry in test [1] was “Not Active”.

Turning to `COc1cccc(C(=O)N[C@@H]2[C@H](O)[C@@H](CO)O[C@H]2n2cnc3c(NCc4cc(OC)cc5ccccc45)ncnc32)c1`, the IC50 in test [2] was 12 µM; in test [3] it was greater than 50 µM; in test [5] it was 12 µM; in test [8] it was 3 µM. The EC50 was greater than 50 µM in test [4], 31 µM in test [6] and 20 µM in [7].

Consider `COc1cccc(C(=O)N[C@@H]2[C@H](O)[C@@H](CO)O[C@H]2n2cnc3c(NCc4cccc5ccccc45)ncnc32)c1OC(C)=O`, for which, in test [1], the IC50 entry is given as “Not Active”.

Regarding `O=C(N[C@@H]1[C@H](O)[C@@H](CO)O[C@H]1n1cnc2c(NCc3cccc4ccccc34)ncnc21)c1ccccc1Cl`, in test [1], the IC50 result is listed as “Not Active”.

With `N=C(N)c1ccc(OCCCCCOc2ccc(C(=N)N)cc2)cc1` [PENTAMIDINE], in test [3], the half-maximal inhibitory concentration (IC50) is greater than 50 µM. The EC50 in [9] was 0.006 µM.

For the origin of these results see ChEMBL document CHEMBL1134510, “Adenosine analogues as selective inhibitors of glyceraldehyde-3-phosphate dehydrogenase of Trypanosomatidae via structure-based drug design” (J Med Chem, 2001).
